The data set can be described thus: Toxicity liver stage against HepG2, at 10uM. It counts as cell-based. The arrangement: test concentration 10 uM, cell line HepG2-A16-CD81EGFP. The note with it: human, HepG2-A16-CD81EGFP cells; read-out: INHIBITION
The essentials:
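Uninfected HepG2-A16-CD81EGFP cells, 3 × 10^3 per well, 1536-well, plated on prespotted compound at 10 μM final, parasite-free screening media added to match infected plates; puromycin 10 μM positive, DMSO 0.5% negative; run in parallel with 48 h PbLuc assay at 37 °C, 5% CO2; viability by CellTiter-Glo luminescence, normalized to controls.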
`CC(=O)N1CCN2C(=O)N(Cc3ccc(F)cc3)C[C@H]2C1`: the cytotoxicity at 10 µM was -4.26%.

As to `O=C(c1ccno1)N1CCN2C(=O)N(Cc3ccc(F)cc3)C[C@H]2C1`, the cytotoxicity at 10 µM is -5.96%.

For the molecule `COc1ccc(NC(=O)C2OC(c3cccs3)=NN2C(C)=O)cc1OC` (stereo unspecified), the cytotoxicity at 10 µM was -2.19%.

In the case of `CCN1CCCC1CNC(=O)Cc1c(-c2ccc(Cl)cc2)n[nH]c1C` (stereo unspecified), the cytotoxicity at 10 µM is -5.4%.

As to `Cc1cc(CN2CCC(CNS(=O)(=O)c3ccccc3F)CC2)c(C)o1`, the cytotoxicity at 10 µM turned out to be 5.48%.

As to `O=C(c1ccsc1)N1CCC(c2nnc(C3CC3)o2)CC1`, the cytotoxicity at 10 µM turned out to be 12.3%.

In the case of `O=C(NCCn1ccc(-c2ccccn2)n1)C1CCC1`, the cytotoxicity at 10 µM was 4.23%.

On to `O=C(N1CCCO1)[C@@]12CCO[C@@H]1CCN(Cc1ccsc1)C2`, for which the cytotoxicity at 10 µM came to 1.73%.

As for `O=C1CC(c2ccccc2Br)c2sc(N3CCOCC3)nc2N1` (stereo unspecified), the cytotoxicity at 10 µM is 9.4%.

As to `COc1cccc(-c2ccnc3nc(N4CCCCC4)[nH]c(=O)c23)c1`, the cytotoxicity at 10 µM was determined as 7.97%.

On to `CC(Nc1ncnc2c1NC(=O)CN2)c1ccccn1` (stereo unspecified), for which the cytotoxicity at 10 µM amounted to 7.66%.

On to `Cc1ccnc(C2CN(Cc3ccc(-c4ccccc4C(=O)O)o3)C2)n1`, for which the cytotoxicity at 10 µM amounted to 2.51%.

In the case of `CC(=O)NC[C@]1(O)CCN(C(=O)c2ccc3c(c2)CCC3)C[C@H]1O`, the cytotoxicity at 10 µM was found to be 1.75%.

Regarding `CC(C)CCN1CCCC12Cc1ccccc1CNC2=O` (stereo unspecified), the cytotoxicity at 10 µM was 7.61%.

In the case of `CCc1nnsc1C(=O)NCCc1nnc2n1CCC2`, the cytotoxicity at 10 µM is 3.16%.

`Cc1cc(CN2CCN(Cc3ccc(C#N)cc3OC(F)F)CC2)no1`: the cytotoxicity at 10 µM is 1.81%.

Turning to `Cc1cccc(C(=O)N(CCCO)S(=O)(=O)c2cccs2)c1`, the cytotoxicity at 10 µM worked out at 8.01%.

For `CC(=O)C(Cc1ccccc1)NC(=O)CSc1nccn1C1CC1` (stereo unspecified), the cytotoxicity at 10 µM came out at 5.22%.

As for `CC(C)Oc1ccc(CNC(=O)C2CCC(=O)N2)cn1` (stereo unspecified), the cytotoxicity at 10 µM is 10.5%.

`O=C(NC1CCN(C2CC2)C1)c1cn(-c2ccc(F)cc2)nn1` (stereo unspecified): the cytotoxicity at 10 µM is -2.25%.

For the molecule `CCc1[nH]c(C2(N)CCCC2)nc(=O)c1C`, the cytotoxicity at 10 µM was -1.29%.

As to `O=C(CNC(=O)c1ccc(Cl)cc1)Nc1nccs1`, the cytotoxicity at 10 µM was -7.55%.

In the case of `CCCC(=O)NCc1ccc(N2CCCCC2)cc1`, the cytotoxicity at 10 µM was found to be 3.54%.

On to `CS(=O)(=O)N1CCC(C(=O)N2CCN(Cc3cccc(Cl)c3)CC2)CC1`, for which the cytotoxicity at 10 µM came to 8.99%.

For `Cn1nc(CC(C)(C)C)cc1NC(=O)c1ccc2[nH]nnc2c1`, the cytotoxicity at 10 µM was 1.25%.

In the case of `COc1c(CNCc2cccc(CN3CCOCC3)c2)c(C)nn1C`, the cytotoxicity at 10 µM was found to be 11.1%.

With `CC(C)c1nnc(CNCC2CCCN2c2cccnn2)o1` (stereo unspecified), the cytotoxicity at 10 µM stood at 1.05%.

`CCC1CCCCN1Cc1ncc(-c2ccc(OC)cc2)o1` (stereo unspecified): the cytotoxicity at 10 µM was 8.57%.

Consider `CCc1nc(CN(C)Cc2ncc(-c3cccs3)o2)cs1`, for which the cytotoxicity at 10 µM came to 9.15%.

`CN(CCN1CCCC1=O)CC(c1cccs1)N1CCOCC1` (stereo unspecified): the cytotoxicity at 10 µM was found to be 1.52%.

As to `Cc1[nH]ccc1C(=O)N1CCCN1C(=O)OC(C)(C)C`, the cytotoxicity at 10 µM is -6.49%.

As to `Cc1noc(C(C)SCc2ccccn2)n1` (stereo unspecified), the cytotoxicity at 10 µM is -6.67%.

As to `OC1(CN2CCC(Cc3ccccc3)CC2)CCC1`, the cytotoxicity at 10 µM was -8.26%.

Turning to `c1cnn(C2CN(Cc3noc(C4CC4)n3)C2)c1`, the cytotoxicity at 10 µM was 0.138%.

As to `c1cnc(N2CCN(Cn3nccc3-c3cccnc3)CC2)nc1`, the cytotoxicity at 10 µM is 8.99%.

As to `Cc1csc(C2(NCc3ccc(OCC(F)F)cc3)CCCC2)n1`, the cytotoxicity at 10 µM amounted to 2.15%.

For the molecule `Cc1nn(C)c(Cl)c1S(=O)(=O)N(C)c1ccc(Cl)cn1`, the cytotoxicity at 10 µM is 7.92%.

As to `Cn1ccnc1-c1cccc(NC(=O)NCCN2CCOCC2)c1`, the cytotoxicity at 10 µM was -7.85%.

Consider `CCc1nc(C2CCCN2CC(=O)Nc2c(C)nn(C)c2C)no1` (stereo unspecified), for which the cytotoxicity at 10 µM was -31.4%.

In the case of `Cc1csc(N2CCN(CCc3ccccn3)CC2C)n1` (stereo unspecified), the cytotoxicity at 10 µM is -8.81%.

With `Cc1ccc2c(c1)[C@@H](CC(=O)N1CCOCC1)CCO2`, the cytotoxicity at 10 µM was 8.24%.

As to `Nc1ncc(-c2cccc(NC(=O)[C@@H]3CCCCN3)c2)cn1`, the cytotoxicity at 10 µM was 1.86%.

Regarding `COc1cncc(-n2ccnc2-c2ccc(C(=O)O)s2)c1`, the cytotoxicity at 10 µM was 0.571%.

As to `COc1cc(C(=O)N(C)C(C)Cc2cc(C)ccn2)ccn1` (stereo unspecified), the cytotoxicity at 10 µM was -9.57%.

For `Cc1nc[nH]c1CN1CCN(C(=O)C2CC2)[C@H]2CS(=O)(=O)C[C@H]21`, the cytotoxicity at 10 µM amounted to 0.855%.

`Cn1c(CN2CC[C@](C)(O)C(C)(C)C2)cc2ccccc21`: the cytotoxicity at 10 µM is -3.6%.

On to `CCn1ccnc1CN(C)Cc1nc(Cc2ccccc2Cl)no1`, for which the cytotoxicity at 10 µM was -1.99%.

Turning to `Cn1ncnc1-c1ccnc(NCc2ccncc2)n1`, the cytotoxicity at 10 µM was -3.89%.

Regarding `COc1ccc(C(=O)C2CCCN(Cc3cnn(C)c3C)C2)c(OC)c1` (stereo unspecified), the cytotoxicity at 10 µM is -8.85%.

With `OCC1(Cc2ccc(Cl)cc2)CCN(Cc2ccccc2O)CC1`, the cytotoxicity at 10 µM is -137%.

Regarding `CC(C)C1=NOC(c2nc(-c3cccc(Cl)c3)no2)C1` (stereo unspecified), the cytotoxicity at 10 µM was -7.42%.

`O=C(c1ccc(C2CCCO2)s1)N1CCCOCC1` (stereo unspecified): the cytotoxicity at 10 µM is -0.256%.

As to `Cc1ncc2c(c1CNC(=O)C1(C)CC1)CCNC2`, the cytotoxicity at 10 µM was -50.3%.

As to `O=C1CCCN1c1cccc(N2CCC(NCCc3cscn3)CC2)c1`, the cytotoxicity at 10 µM was -26%.

In the case of `Cc1ccc(C(=O)N2C[C@H](NS(C)(=O)=O)[C@@H](C(C)C)C2)cc1F`, the cytotoxicity at 10 µM was -2.36%.

In the case of `CC(C)N1CC2(CCCN(c3ncc(Cl)cc3F)C2)CCC1=O` (stereo unspecified), the cytotoxicity at 10 µM came to 12.2%.

On to `Cc1nnsc1C(=O)N1CCN(CC2CC2)[C@@H]2CS(=O)(=O)C[C@@H]21`, for which the cytotoxicity at 10 µM was determined as 0.445%.

Regarding `O=C(COCc1ccccc1)N1CCCn2cncc2C1`, the cytotoxicity at 10 µM stood at 0.375%.

Consider `CS(=O)(=O)CCc1ncnn1-c1ccc(F)c(Cl)c1`, for which the cytotoxicity at 10 µM was -4.56%.

In the case of `COc1cccc2c1OCCCN(c1nc(C)nc3c1CCNCC3)C2`, the cytotoxicity at 10 µM was -10.6%.

As for `CCc1nnc(CN2CCc3[nH]c(-c4ccc(OC)cc4)nc3C2)o1`, the cytotoxicity at 10 µM is -132%.

On to `CC(C)C1CN(C(=O)c2cc(C3CC3)n[nH]2)CCC(=O)N1CC1CC1` (stereo unspecified), for which the cytotoxicity at 10 µM is -9.55%.

In the case of `CNc1nc2c(c(C(=O)N3CCCC3)n1)CN(Cc1cc(C)no1)CC2`, the cytotoxicity at 10 µM was -103%.

As to `N#Cc1cccc(N2CCC3(CC2)Nc2ccccc2NC3=O)n1`, the cytotoxicity at 10 µM is 5.57%.

`O=C(NCCc1[nH]nc2c1CCCC2)C1CCCN(Cc2ccco2)C1` (stereo unspecified): the cytotoxicity at 10 µM is 2.72%.

With `CCN1CCC(CNc2nccc(C)n2)(N(C)C)CC1`, the cytotoxicity at 10 µM is -0.51%.

With `CCN(Cc1ccc(C(C)=O)cc1)CC1CCOCC1`, the cytotoxicity at 10 µM is -2.69%.

`Cc1nc(CN(C)Cc2nc(-c3ccccc3)no2)co1`: the cytotoxicity at 10 µM was -1.86%.

With `CN(C)C(C(=O)N1CCC(c2ncc[nH]2)CC1)c1ccc2c(c1)OCO2` (stereo unspecified), the cytotoxicity at 10 µM turned out to be 2.8%.

On to `CCN(Cc1ccncc1)c1cc(C2CCNCC2)nc(C)n1`, for which the cytotoxicity at 10 µM was 4.34%.

As for `CCc1[nH]c2c(CNc3cncc(C(=O)N(C)C)n3)cc(C)cc2c1C`, the cytotoxicity at 10 µM is -10.2%.

`CN(Cc1cc2n(n1)CCNC2)Cc1cc(-c2ccccn2)no1`: the cytotoxicity at 10 µM was 1.91%.

Take `COc1cc(N(C)CCCn2nc(C)cc2C)ncn1`: the cytotoxicity at 10 µM turned out to be 1.6%.

As to `O=C(c1cc(Cn2cnc3ccccc32)on1)N1CCOCC1`, the cytotoxicity at 10 µM was -2.46%.

`c1cnc(N2CCN(CCn3ccnc3-c3c[nH]cn3)CC2)nc1`: the cytotoxicity at 10 µM came out at 2.14%.

As to `Cc1ccc(-c2noc(CCC3CCN(C)CC3)n2)nn1`, the cytotoxicity at 10 µM was -5.79%.

Regarding `COc1cccc2c1OCC(CNC(=O)CNC(N)=O)C2` (stereo unspecified), the cytotoxicity at 10 µM is -2.93%.

For the molecule `O=C(c1ccccn1)N1CCCC(c2nccn2CC2CCC2)C1` (stereo unspecified), the cytotoxicity at 10 µM was -22.4%.

Regarding `O=C(c1cccc(S(=O)(=O)NCCCc2ccco2)c1)N1CCOCC1`, the cytotoxicity at 10 µM was -23.6%.

`CN(C)C(=O)c1ccc2c(c1)N(C)C(CC(=O)NCCC(C)(C)C)CO2` (stereo unspecified): the cytotoxicity at 10 µM was -0.8%.

In the case of `Cc1nc(C)n(C2CCCN(C(=O)c3ccnc(N(C)C)c3)C2)n1` (stereo unspecified), the cytotoxicity at 10 µM is -8.36%.

For the molecule `Cc1nc(N2CCCN(C(=O)c3ccsc3)CC2)c2cnn(C)c2n1`, the cytotoxicity at 10 µM was -10.8%.

On to `O=c1[nH]c(CCN2CCCC2Cn2cccn2)nc2ccccc12` (stereo unspecified), for which the cytotoxicity at 10 µM is -8.05%.

Take `O=C(NCCCN1CCCCC1)c1n[nH]c(=O)c2ccccc12`: the cytotoxicity at 10 µM was -30.9%.

`Cc1csc(N2CCCN(C(=O)Cc3cccs3)CC2)n1`: the cytotoxicity at 10 µM was -6.87%.

`Cc1nc(C)n(C2CCCN(C(=O)c3csc(C)n3)C2)n1` (stereo unspecified): the cytotoxicity at 10 µM was -18.7%.

For the molecule `COc1cc(C(=O)NS(=O)(=O)c2cccc(C#N)c2)ccc1C`, the cytotoxicity at 10 µM was -9.29%.

As to `CC(C)(C)NC(=O)C1CSCN1S(=O)(=O)c1ccc(F)cc1` (stereo unspecified), the cytotoxicity at 10 µM was 0.65%.

In the case of `CC(C)Sc1ncccc1C(=O)NCc1ccc(CS(C)(=O)=O)cc1`, the cytotoxicity at 10 µM was 3.78%.

Consider `Cc1cc(C)n(C2CCCN(C(=O)c3cc(C4CC4)on3)C2)n1` (stereo unspecified), for which the cytotoxicity at 10 µM is -1.11%.

On to `CC(C)c1nc2n(n1)CC(NCc1ncc(-c3ccccc3)o1)CC2` (stereo unspecified), for which the cytotoxicity at 10 µM is -0.361%.

Turning to `CC(=O)Nc1ccc(Oc2cc(C)nc(C3CCCNC3)c2)cc1` (stereo unspecified), the cytotoxicity at 10 µM was determined as 2.58%.

Take `Cc1ccc(N2CC[C@H]3C[C@H](C(=O)NCc4ccco4)O[C@H]3C2)nn1`: the cytotoxicity at 10 µM is -3.03%.

On to `Cc1cncc(C(=O)N2CCO[C@H]3[C@H](OCCN(C)C)CC[C@@H]32)c1`, for which the cytotoxicity at 10 µM is 8.07%.

Consider `O=C(c1cnccn1)N1C[C@@H](OCc2cccnc2)[C@H]2OCCC[C@H]21`, for which the cytotoxicity at 10 µM was -2.78%.

For `NCC1CCC(C(NC(=O)c2cccc(F)c2)c2ccccn2)CC1` (stereo unspecified), the cytotoxicity at 10 µM was -6.83%.

The record behind these values is ChEMBL document CHEMBL4513216, “Probing the Open Global Health Chemical Diversity Library for Multistage-Active Starting Points for Next-Generation Antimalarials” (ACS Infect Dis, 2020).
